Source: PubChem (Johns Hopkins Ion Channel Center)
Shown are actives, neighbours in structure and some others; about 3.5% of the full set was active somewhere.
MrgX1 agonist: activates human MrgX1 receptor signaling. Q96LB2. MrgX1-HEK293 cells, Fluo-4 calcium fluorescence, agonist mode; stronger effect = higher value. B-score at 10 µM. 310,000 tested, 0.44% active;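 active = calcium response B-score plate-corrected fluorescence ratio at least 3 library SD, with starting fluorescence B-score inside 5 SD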
Target sequence (Q96LB2 whole entry, looked up): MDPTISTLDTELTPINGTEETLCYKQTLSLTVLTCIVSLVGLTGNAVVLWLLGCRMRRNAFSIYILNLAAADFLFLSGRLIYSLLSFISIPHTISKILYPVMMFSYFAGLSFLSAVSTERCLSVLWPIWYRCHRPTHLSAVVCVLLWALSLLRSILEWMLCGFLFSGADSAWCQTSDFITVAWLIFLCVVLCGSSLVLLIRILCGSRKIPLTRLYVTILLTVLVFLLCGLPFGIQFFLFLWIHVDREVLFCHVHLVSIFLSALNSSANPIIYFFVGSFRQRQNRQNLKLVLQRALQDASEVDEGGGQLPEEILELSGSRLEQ
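Test system: HEK293 cells stably expressing human MrgX1 receptor; Input: fifteen thousand cells per well; Dosing: compound delivered in addition one of three; Schedule: overnight seeding, then 1 h dark dye loading; Technique: Fluo-4 NW calcium fluorescence; Measure: B-scored fluorescence response ratio; Controls: positive and negative controls per plate.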
RGS4 inh: inhibitors of human RGS4 | 310,000 tested, 0.45% active | HEK293 M3R/RGS4 inducible, Fluo-4 calcium flux; stronger effect = higher value; triggered by carbachol at its EC20 | B-score at 10 µM;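 active = B-score, a plate-corrected calcium signal, over three deviations above library mean, with baseline fluorescence within five deviations of library mean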;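 also: RGS4 expression induced by doxycycline in cells with stable M3 receptor; B-score is computed from the integrated fluorescence ratio over baseline after carbachol; higher B-score means a larger calcium signal and so more RGS4 inhibition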
Target sequence (P49798 whole entry, looked up): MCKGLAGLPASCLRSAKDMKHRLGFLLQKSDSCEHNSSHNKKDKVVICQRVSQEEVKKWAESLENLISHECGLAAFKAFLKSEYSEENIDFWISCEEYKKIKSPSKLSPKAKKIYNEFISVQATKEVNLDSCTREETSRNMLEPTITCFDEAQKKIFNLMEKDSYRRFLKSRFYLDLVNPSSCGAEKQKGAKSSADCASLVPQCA
MrgX1 antag: blocks BAM8-22 activation of human MrgX1 receptor. MRGX1-HEK293 calcium flux, Fluo-4, BAM8-22 antagonism; stronger effect = lower value. B-score at 10 µM. 310,000 tested, 1.3% active;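 active = calcium-response B-score plate-corrected more than 3 library SD below zero, starting fluorescence within 5 deviations, no agonist response on first addition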;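 also: peak minus trough fluorescence over baseline after final BAM8-22 challenge near maximal dose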
RGS4 act: RGS4 potentiation or activation. HEK293 M3R/inducible RGS4, carbachol calcium flux Fluo4; stronger effect = lower value. B-score at 10 µM. 310,000 tested, 0.92% active;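 active = B-score of the integrated calcium signal more than 4 SD below the library mean, with starting fluorescence not abnormally high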;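 also: negative B-score means reduced calcium response which marks RGS4 activation or potentiation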
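test system = M3R-expressing HEK293 line, RGS4 induced by doxycycline | probe or stimulus = carbachol at ECmax as muscarinic agonist stimulus | timing = dye loading 30 min 37 °C, buffer rest 30 min RT | signal = calcium dye Fluo4 fluorescence | evaluation = B score from integrated fluorescence ratio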
MrgX1 PAM: allosterically activates human MrgX1 receptor signaling; Q96LB2; MrgX1-HEK293, Fluo-4 calcium flux, FDSS; stronger effect = higher value; B-score at 10 µM; 310,000 tested, 0.63% active;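 active = plate-corrected calcium response at least 3 library SD above typical, normal starting fluorescence, not activating the receptor alone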;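 also: compound read alongside a low EC10 to EC30 dose of BAM8-22 agonist; peak minus trough fluorescence over baseline measured at the second addition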
MrgX1 PAM conf: human MrgX1 positive allosteric modulation, re-confirmation; shares compounds with MrgX1 PAM; MrgX1-HEK293, Fluo-4 calcium fluorescence, FDSS; activation (ratio percentage), % at 10 µM; 1,200 tested, 13% active;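 active = ratio at least 3 SD above the weak peptide control, stable starting fluorescence, no direct agonism earlier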;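 also: compound followed by low BAM8-22 agonist challenge near EC20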
HEK293 Ca flux: activity in parental HEK293 cells lacking MrgX1 | shares compounds with MrgX1 antag | fluorescence ratio F(max-min)/F0 at 10 µM | Fluo-4 calcium fluorescence, FDSS | 4,000 tested, 2% active;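 active = duplicate-averaged calcium fluorescence ratio at least three times the standard deviation of buffer wells, a nonspecific response in parental cells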
HEK293 Ca counter: MrgX1 allosteric activator counter-screen hit in parental HEK293 cells | fluorescence ratio F(max-min)/F0 at 10 µM | shares compounds with MrgX1 antag | 4,000 tested, 0.4% active | parental HEK293 calcium flux, Fluo-4 fluorescence ratio; stronger effect = higher value;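 active = calcium fluorescence ratio, averaged over duplicates, at least 3 SD of the buffer-well ratio, meaning a nonspecific response in receptor-free cells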;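 also: untransfected parental HEK293 lacking MrgX1 used as counterscreen for MrgX1 allosteric activators; fluorescence change taken during the second addition on a kinetic imager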
HEK293 Ca cntr2: MrgX1 activator counter-screen hit in parental HEK293 cells; shares compounds with MrgX1 antag; Fluo-4 calcium fluorescence (FDSS); stronger effect = higher value; fluorescence ratio F(max-min)/F0 at 10 µM; 4,000 tested, 8.7% active; AID 624115;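 active = calcium fluorescence ratio at least three times the spread of buffer wells, meaning a non-specific response in parental cells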
Of the large screens only hits and unclear results are named; the others gave an inactive call (follow-up assays come after a bar, where shown).

COC1=CC(=Cc2c(N)n3nc(CC(=O)N4CCCCC4)sc3nc2=O)C=C(OC)C1=O	none
COc1cccc(N2CCN(c3ccc4nnc(CCC(=O)Nc5ccccn5)n4n3)CC2)c1	MrgX1 PAM 7.5 | MrgX1 PAM conf inactive | HEK293 Ca flux inactive | HEK293 Ca counter inactive | HEK293 Ca cntr2 inactive
COc1cccc(C(=O)NCC(c2ccco2)N2CCOCC2)c1 (configuration not stated)	none
Cc1cc2nc(-c3ccc(SCC(=O)Nc4ccc(S(=O)(=O)N5CCCC5)cc4)nc3)[nH]c2cc1C	none
CC(=O)c1sc(N2CCOCC2)nc1-c1ccccc1	MrgX1 PAM 12 | MrgX1 PAM conf inactive | HEK293 Ca flux inactive | HEK293 Ca counter inactive | HEK293 Ca cntr2 inactive
Cc1cccc2cc3ccccc3nc12	MrgX1 PAM 9.15 | MrgX1 PAM conf inactive | HEK293 Ca flux inactive | HEK293 Ca counter inactive | HEK293 Ca cntr2 inactive
CCCn1c2ccccc2c2nnc(SCCN3CCOCC3)nc21	none
CC(O)CNc1nc2ccccc2n1CC(=O)NC12CC3CC(CC(C3)C1)C2 (configuration not stated)	MrgX1 PAM 7.4 | MrgX1 PAM conf inactive | HEK293 Ca flux inactive | HEK293 Ca counter inactive | HEK293 Ca cntr2 inactive
CC(C)(C)c1nnc(NC(=O)c2cc(-c3ccccc3)nc3ccccc23)s1	none
Cc1ccc(-n2c(C)cc(C(=O)CSc3nnnn3C)c2C)cc1	none
C=CCNC(=O)c1cc2c(=O)n3ccccc3nc2s1	none
Cc1n[nH]c(C)c1Cc1c(F)cccc1Cl	MrgX1 PAM 25 | MrgX1 PAM conf 16% | HEK293 Ca flux inactive | HEK293 Ca counter inactive | HEK293 Ca cntr2 inactive
COC(=O)c1c(NC(=O)Cc2ccccc2)sc(C)c1C	none
COc1ccc(S(=O)(=O)n2nc(OC(=O)c3ccccc3)cc2N)cc1	none
Cc1cccc(-c2csc(N)c2C(=O)OC(C)C)c1	MrgX1 PAM 8.14 | MrgX1 PAM conf inactive | HEK293 Ca flux inactive | HEK293 Ca counter inactive | HEK293 Ca cntr2 inactive
O=C1C(Cl)=C(N2CCCC2)C(=O)N1c1ccccc1F	none
Cn1c(N2CCN(C(c3ccccc3)c3ccccc3)CC2)nc2ccccc21	RGS4 act -7.1, MrgX1 PAM 7.5 | MrgX1 PAM conf inactive | HEK293 Ca flux inactive | HEK293 Ca counter inactive | HEK293 Ca cntr2 inactive
O=C(Nc1cccc(Cl)c1)c1ccccc1	none (no result: RGS4 inh, RGS4 act)
O=C(O)CCc1ccc(-c2ccccc2)n1CC(=O)O	none
CCc1c(C(=O)NC(C)C2CCCO2)csc1C (configuration not stated)	none
CCC(c1nnnn1CCc1ccccc1)N1CCN(c2ccc(OC)cc2)CC1 (configuration not stated)	MrgX1 PAM 7.73 | MrgX1 PAM conf inactive | HEK293 Ca flux inactive | HEK293 Ca counter inactive | HEK293 Ca cntr2 inactive
O=C1NC2(CCN(Cc3ccccc3)CC2)Oc2ccccc21	none
CC1CCCN(C(=O)CSc2nnc(-c3c[nH]c4ccccc34)o2)C1 (configuration not stated)	MrgX1 PAM 9.5 | MrgX1 PAM conf 8.7% | HEK293 Ca flux inactive | HEK293 Ca counter inactive | HEK293 Ca cntr2 inactive
C/C(CC(=O)Nc1cccc(Cl)c1Cl)=N\NC(=O)c1ccccc1C	none
c1ccc(-c2cc3c(N4CCCCC4)ncnc3s2)cc1	MrgX1 PAM 8.89 | MrgX1 PAM conf inactive | HEK293 Ca flux inactive | HEK293 Ca counter inactive | HEK293 Ca cntr2 inactive
COc1ccccc1C(O)(c1ccccc1)C(CN1CCOCC1)c1ccccc1 (configuration not stated)	MrgX1 PAM 9.09 | MrgX1 PAM conf inactive | HEK293 Ca flux inactive | HEK293 Ca counter inactive | HEK293 Ca cntr2 inactive
Cn1c(SCC(N)=O)nnc1-c1ccc(S(=O)(=O)N2CCCC2)cc1	none
CS(=O)(=O)N(Cc1cc2ccccc2[nH]c1=O)C1CCCCC1	MrgX1 PAM 6.8 | MrgX1 PAM conf inactive | HEK293 Ca flux inactive | HEK293 Ca counter inactive | HEK293 Ca cntr2 inactive
COC(=O)CNc1nc(-c2cccnc2)nc2ccccc12	none (no result: RGS4 inh, RGS4 act)
CCOc1cc(/C=C2\C(=N)N3N=C(N4CCCCC4)SC3=NC2=O)ccc1OC(=O)c1ccco1	none
COc1ccc(N2CC(C(=O)Nc3cc(C)ccn3)CC2=O)cc1 (configuration not stated)	MrgX1 PAM 8.09 | MrgX1 PAM conf inactive | HEK293 Ca flux inactive | HEK293 Ca counter inactive | HEK293 Ca cntr2 inactive
COc1ccc(Br)c(C(=O)Nc2ccc(F)cc2)c1	MrgX1 PAM 6.89 | MrgX1 PAM conf inactive | HEK293 Ca flux inactive | HEK293 Ca counter inactive | HEK293 Ca cntr2 inactive
CCc1ccc(S(=O)(=O)NC(=S)NC2CCCCC2)cc1	MrgX1 PAM 15.7 | MrgX1 PAM conf inactive | HEK293 Ca flux inactive | HEK293 Ca counter inactive | HEK293 Ca cntr2 inactive
CCC1(Cc2ccccc2)NC(=O)c2ccccc2O1 (configuration not stated)	MrgX1 PAM 12.4 | MrgX1 PAM conf inactive | HEK293 Ca flux inactive | HEK293 Ca counter inactive | HEK293 Ca cntr2 inactive
COc1ccc(Cl)cc1NC(=O)CCNC(=O)Cn1ccc2ccccc2c1=O	none
CSCCC(NS(=O)(=O)c1ccc(Cl)cc1)C(=O)O (configuration not stated)	MrgX1 PAM 11 | MrgX1 PAM conf inactive | HEK293 Ca flux inactive | HEK293 Ca counter inactive | HEK293 Ca cntr2 inactive
CN(CCCC1CCCC1)C(=O)c1cc(COc2ccc(F)cc2F)on1	none
CCOC(=O)/C(C(=Nc1ccccc1)Nc1ccccc1)=C(\C)O	MrgX1 PAM 7.7 | MrgX1 PAM conf inactive | HEK293 Ca flux inactive | HEK293 Ca counter inactive | HEK293 Ca cntr2 inactive
O=C(CCl)Nc1cccc(S(=O)(=O)NC2=NCCC2)c1	MrgX1 PAM 7.9 | MrgX1 PAM conf inactive | HEK293 Ca flux inactive | HEK293 Ca counter inactive | HEK293 Ca cntr2 inactive
Cc1cc(Cl)ccc1OCC(=O)N1C(C)CCCC1C (configuration not stated)	MrgX1 PAM 12 | MrgX1 PAM conf inactive | HEK293 Ca flux inactive | HEK293 Ca counter inactive | HEK293 Ca cntr2 inactive
CCOC(=O)N1CCN(C(=O)NC2CCCCC2)CC1	none
NC(=O)c1cc([N+](=O)[O-])c(Cl)cc1NCc1cccnc1	none (no result: RGS4 inh, RGS4 act)
COc1ccc(NC(=O)CN(C)C(=O)/C=C/c2cn(-c3ccccc3)nc2-c2cccs2)cc1	none
